Assays:
[1] = tested on: human cannabinoid receptor CB1; details: cited from earlier work
a different cell line = details: cited from earlier work
CB1 receptor [2] = biological target: T1, CB1 receptor (Homo sapiens, UniProt P21554); assay: Cannabinoid CB1 receptor binding assay; details: read-out: CB1 Ki; human recombinant CB1 in HEK-293 cells, [3H]CP-55940 0.5 nM
CB2 receptor [3] = biological target: T2, CB2 receptor (Homo sapiens, UniProt P34972); assay: Cannabinoid CB2 receptor binding assay; details: read-out: CB2 Ki; human recombinant CB2 in HEK-293 cells, [3H]CP-55940 0.5 nM
T2 sequence (P34972 whole entry): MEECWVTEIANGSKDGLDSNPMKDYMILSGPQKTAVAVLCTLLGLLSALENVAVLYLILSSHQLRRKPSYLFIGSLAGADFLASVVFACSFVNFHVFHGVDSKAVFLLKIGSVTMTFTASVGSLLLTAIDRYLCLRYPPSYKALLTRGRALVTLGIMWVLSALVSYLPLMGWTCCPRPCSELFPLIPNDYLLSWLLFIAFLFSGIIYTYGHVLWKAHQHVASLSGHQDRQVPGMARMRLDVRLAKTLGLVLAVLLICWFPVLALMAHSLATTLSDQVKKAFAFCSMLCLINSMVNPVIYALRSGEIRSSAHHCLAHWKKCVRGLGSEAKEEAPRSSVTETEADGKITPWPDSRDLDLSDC

CB1 receptor [4] = biological target: T1, CB1 receptor; assay: cAMP functional assay, forskolin-stimulated, CHO-K1 cells expressing CB1; format: cell-based; details: through CB1 receptor
CB2 receptor [5] = biological target: T2, CB2 receptor; assay: cAMP functional assay, forskolin-stimulated, CHO-K1 cells expressing CB2; format: cell-based; details: through CB2 receptor
[6] = biological target: T3, fatty acid amide hydrolase (FAAH) (Homo sapiens, UniProt O00519); assay: FAAH inhibitor enzyme assay; format: biochemical; details: tested at 10 and 100 μM
T3 sequence (O00519 1-579): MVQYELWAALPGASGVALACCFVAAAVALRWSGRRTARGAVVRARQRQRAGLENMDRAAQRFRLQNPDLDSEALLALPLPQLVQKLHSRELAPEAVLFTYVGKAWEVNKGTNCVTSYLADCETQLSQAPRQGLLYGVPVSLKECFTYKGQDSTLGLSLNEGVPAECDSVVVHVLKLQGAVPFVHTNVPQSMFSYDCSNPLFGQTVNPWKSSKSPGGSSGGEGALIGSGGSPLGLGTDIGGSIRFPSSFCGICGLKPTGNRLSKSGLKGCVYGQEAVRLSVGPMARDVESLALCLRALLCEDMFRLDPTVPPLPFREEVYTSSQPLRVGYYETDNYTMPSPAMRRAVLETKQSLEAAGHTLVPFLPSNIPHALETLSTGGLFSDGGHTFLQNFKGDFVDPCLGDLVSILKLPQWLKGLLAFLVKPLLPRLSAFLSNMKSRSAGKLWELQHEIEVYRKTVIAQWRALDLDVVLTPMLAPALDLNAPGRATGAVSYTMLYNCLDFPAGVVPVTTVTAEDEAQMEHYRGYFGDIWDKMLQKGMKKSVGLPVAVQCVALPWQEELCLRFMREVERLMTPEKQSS
How it was run: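 Kit FAAH enzyme was preincubated in assay buffer with the test compound (10 and 100 μM) or solvent control. The reaction was started with AMC arachidonoyl amide substrate (20 μM final) and run for 30 min at 37 °C. Fluorescence was read at ex 350 nm / em 455 nm.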

[7] = tested on: NO production in RAW 264.7 mouse macrophage cells; assay: NO assay in LPS-induced RAW 264.7 macrophages; format: cell-based; details: read-out: IC50, inhibition of NO production; LPS-induced RAW 264.7, 24 h
How it was run: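 Mouse RAW 264.7 cells in DMEM with 10% FBS, 5% CO2, seeded at 2 × 10^4 cells/well. After 24 h, test compound or solvent control (1% EtOH) was added, then LPS (0.5 μg/mL). Medium nitrite was measured after 24 h by Griess reagent: sulfanilamide, then naphthylethylenediamine-HCl, 5 min each at RT in the dark, A540. Quantified against a 0–100 μM nitrite standard curve; duplicates.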

[8] = tested on: HT-29 colon adenocarcinoma cells; assay: Cell viability assay; format: cell-based; details: 48 h, MTT
How it was run: (§1)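 Cells grown in DMEM with 10% FBS at 37 °C, 5% CO2. Seeded at 10,500 cells/well (MCF7) or 11,000 cells/well (HT-29). After 24 h, treated with various concentrations of the test compound or solvent control (1% EtOH). Viability was read by MTT after 48 h.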

MCF7 breast cancer cells = assay: Cell viability assay; format: cell-based; details: up to 100 μM, 48 h, MTT
How it was run: as §1

RAW 264.7 cells = assay: Cellular viability of RAW 264.7 macrophages; format: cell-based, mouse; details: RAW 264.7, up to 25 μM

T1 sequence (P21554 whole entry): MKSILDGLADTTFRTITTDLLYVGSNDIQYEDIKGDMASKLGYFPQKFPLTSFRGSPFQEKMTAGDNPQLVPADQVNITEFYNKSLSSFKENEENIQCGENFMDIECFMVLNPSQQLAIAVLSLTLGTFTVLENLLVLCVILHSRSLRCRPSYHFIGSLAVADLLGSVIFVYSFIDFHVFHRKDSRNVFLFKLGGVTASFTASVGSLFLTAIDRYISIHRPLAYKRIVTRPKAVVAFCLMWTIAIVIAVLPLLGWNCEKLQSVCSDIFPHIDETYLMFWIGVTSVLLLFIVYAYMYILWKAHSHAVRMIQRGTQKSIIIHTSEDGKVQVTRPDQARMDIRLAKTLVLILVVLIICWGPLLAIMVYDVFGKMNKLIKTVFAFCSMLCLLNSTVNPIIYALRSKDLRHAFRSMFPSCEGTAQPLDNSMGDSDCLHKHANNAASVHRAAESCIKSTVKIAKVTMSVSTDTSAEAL

Compound	Selectivity for the CB1 receptor over CB2 ([1]; human CB1 vs CB2 binding)	Ki ([1]; read-out: CB1 Ki, human CB1) [µM]	Cytotoxic properties (a different cell line)	Ki (CB1 receptor [2]) [µM]	Ki (CB2 receptor [3]) [µM]	Functional mode at CB1 (inhibition of forskolin-stimulated cAMP accumulation) (CB1 receptor [4])	Functional mode at CB2 (inhibition of forskolin-stimulated cAMP accumulation) (CB2 receptor [5])	FAAH inhibition [6]	IC50 [7] [µM]	Cytotoxicity against HT-29 ([8]; up to 100 μM)	Cytotoxicity against MCF7 (MCF7 breast cancer cells)	Effect on cellular viability (RAW 264.7 cells)	IC50 ([8]; read-out: IC50, cytotoxicity to HT-29 cells) [µM]
CCCCCCCCCCCCC/C=C/CCC(=O)N(C)[C@H](CO)COC [Compound 4, serinolamide A]	more than 5 fold	1.3	showed some cytotoxic properties										
CCCCCCCCCCCCC/C=C/CCC(=O)N[C@H](CO)COC [Compound 5, Serinolamide B]				16.4	5.2	cannabinoid receptor agonists	cannabinoid receptor agonists	no considerable inhibitory effects	> 25	failed to show significant cytotoxicity	failed to show significant cytotoxicity		
CCCCCCC[C@@H](C/C=C/CCC(=O)N(C)C/C(=C/Cl)C/C(=C\C(=O)N1CC(O)CC1=O)OC)OC (stereo partly shown) [Compound 6, malyngamide B]				3.6	2.6	cannabinoid receptor agonists	cannabinoid receptor agonists	no considerable inhibitory effects	6.2			without affecting cellular viability	26

From article PMC3748600 (Chembiochem : a European journal of chemical biology, 2012)
